# Source: ChEMBL document CHEMBL3856220, “Synthesis and antileishmanial activity of C7- and C12-functionalized dehydroabietylamine derivatives” (Eur J Med Chem, 2016)
# Tests used:
# [1] = Cytotoxicity against mouse J774 cells assessed as reduction of cell viability after 48 hrs by resazurin dye-based fluorometric method; type: toxicity
# Outline: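 J774 murine macrophages grown in RPMI-1640 with 10% heat-inactivated FBS, penicillin/streptomycin, 37 °C, 5% CO2, and harvested mechanically at pre-confluence. Seeded at 5×10^4 cells/well and allowed to attach 2 h. Compound added at 100–0.78 µg/mL (1:2 series, final), 48 h exposure. Resazurin 2.5 mM (20 µL) then 3 h, fluorescence read. Triplicates. CC50 = 50% viability loss versus untreated.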
# Leishmania infantum [2] = experiment: Leishmanicidal activity against promastigote form of Leishmania infantum MCAN/ES/96/BCN150 after 48 hrs by resazurin dye-based fluorometric method; type: functional; settings: MCAN/ES/96/BCN150, 48 h
# Outline: (§1)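 Promastigotes grown in Schneider's medium with 10% heat-inactivated FBS at 26 °C. 2.5×10^5 parasites/well. DMSO stocks at 100 mg/mL, diluted 1:2 in medium to final 100–0.78 µg/mL. 48 h at 26 °C, then 2.5 mM resazurin (20 µL) for 3 h. Fluorescence read at ex 535/em 590 nm, with growth inhibition corrected for signal-to-noise. Triplicates; IC50 by probit analysis.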
# Leishmania guyanensis = experiment: Leishmanicidal activity against promastigote form of Leishmania guyanensis 141/93 after 48 hrs by resazurin dye-based fluorometric method; type: functional; settings: 141/93, 48 h; outline: as §1
# [3] = Selectivity index, ratio of CC50 for mouse J774 cells to IC50 for amastigote form of Leishmania infantum MCAN/ES/96/BCN150 infected in mouse J774 cells; type: functional
# Outline: (§2)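 Selectivity index computed as CC50 from the J774 resazurin viability assay divided by IC50 from the matching promastigote or intracellular amastigote resazurin assay.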
# [4] = Selectivity index, ratio of CC50 for mouse J774 cells to IC50 for promastigote form of Leishmania guyanensis 141/93; type: functional; outline: as §2
# Leishmania amazonensis [5] = experiment: Leishmanicidal activity against promastigote form of Leishmania amazonensis MHOM/Br/79/Maria after 48 hrs by resazurin dye-based fluorometric method; type: functional; outline: as §1
# Leishmania infantum [6] = experiment: Leishmanicidal activity against amastigote form of Leishmania infantum MCAN/ES/96/BCN150 infected in mouse J774 cells after 48 hrs by resazurin dye-based fluorometric method; type: functional, cell-based; settings: MCAN/ES/96/BCN150, J774, 48 h
# Outline: (§3)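 5×10^4 macrophages in RPMI-1640 infected with 5×10^5 promastigotes. L. infantum infection was 48 h at 37 °C; L. amazonensis was 24 h at 33 °C then 24 h at 37 °C. Free parasites washed off with RPMI-HEPES pH 7.4. Compound at 100–0.78 µg/mL (final), 48 h at 37 °C. Cells lysed with 0.02% SDS, then 3 days at 26 °C in Schneider's medium. Resazurin 3 h, fluorescence read. Triplicates; IC50 by probit analysis.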
# [7] = Selectivity index, ratio of CC50 for mouse J774 cells to IC50 for promastigote form of Leishmania donovani MHOM/IN/80/DD8; type: functional; outline: as §2
# [8] = Selectivity index, ratio of CC50 for mouse J774 cells to IC50 for amastigote form of Leishmania amazonensis MHOM/Br/79/Maria infected in mouse J774 cells; type: functional; outline: as §2
# [9] = Selectivity index, ratio of CC50 for mouse J774 cells to IC50 for promastigote form of Leishmania infantum MCAN/ES/96/BCN150; type: functional; outline: as §2
# [10] = Selectivity index, ratio of CC50 for mouse J774 cells to IC50 for promastigote form of Leishmania amazonensis MHOM/Br/79/Maria; type: functional; outline: as §2
# Leishmania donovani [11] = experiment: Leishmanicidal activity against promastigote form of Leishmania donovani MHOM/IN/80/DD8 after 48 hrs by resazurin dye-based fluorometric method; type: functional; settings: MHOM/IN/80/DD8, 48 h; outline: as §1
# Leishmania amazonensis [12] = experiment: Leishmanicidal activity against amastigote form of Leishmania amazonensis MHOM/Br/79/Maria infected in mouse J774 cells after 48 hrs by resazurin dye-based fluorometric method; type: functional, cell-based; settings: J774, 48 h; outline: as §3
# Leishmania infantum [13] = experiment: Potency index, ratio of miltefosine IC50 to compound IC50 for amastigote form of Leishmania infantum MCAN/ES/96/BCN150 infected in mouse J774 cells; type: functional
# Leishmania braziliensis = experiment: Antileishmanial activity against amastigote form of Leishmania braziliensis MHOM/BR/1975/M2904 infected in mouse J774.2 cells after 72 hrs by Giemsa staining-based assay; type: functional, cell-based; settings: MHOM/BR/75/M2904, J774.2, 72 h
# Leishmania infantum [14] = experiment: Antileishmanial activity against amastigote form of Leishmania infantum MCAN/ES/2001/UCM-10 infected in mouse J774.2 cells after 72 hrs by Giemsa staining-based assay; type: functional, cell-based; settings: MCAN/ES/2001/UCM-10, J774.2, 72 h
# Leishmania donovani [15] = experiment: Antileishmanial activity against promastigote form of Leishmania donovani after 48 hrs by Alamar blue assay; type: functional
# Outline: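 Promastigotes grown at 26 °C in Schneider's insect medium with 10% heat-inactivated FBS and penicillin/streptomycin, seeded at 2.5×10^5/well. Exposed to 1:2 serial dilutions (100–0.78 µg/mL final; DMSO stocks) for 48 h at 26 °C, then 2.5 mM resazurin added for 3 h. Fluorescence read at 535/590 nm; inhibition relative to untreated minus background. Triplicates; IC50 by probit; miltefosine reference.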
structure (smiles),measurement,setting,value
CC(=O)NC[C@]1(C)CCC[C@]2(C)c3cc([N+](=O)[O-])c(C(C)C)cc3CC[C@@H]12,CC50 at 48 h,[1],13.7 µM
CC(C)c1cc2c(cc1[N+](=O)[O-])[C@@]1(C)CCC[C@@](C)(CNC(=O)c3ccccc3)[C@@H]1CC2=O,CC50 at 48 h,[1],> 200 µM
same,IC50,Leishmania infantum [2],23.9 µM
same,IC50,Leishmania guyanensis,38.5 µM
same,Ratio CC50/IC50,[3],>11
same,Ratio CC50/IC50,[4],>5
same,IC50,Leishmania amazonensis [5],12.2 µM
same,IC50,Leishmania infantum [6],17.5 µM
same,Ratio CC50/IC50,[7],>37
same,Ratio CC50/IC50,[8],>54
same,Ratio CC50/IC50,[9],>8
same,Ratio CC50/IC50,[10],>16
same,IC50,Leishmania donovani [11],5.4 µM
same,IC50,Leishmania amazonensis [12],3.7 µM
CC(C)c1ccc2c(c1)CC[C@H]1[C@](C)(CNC(=O)c3ccccc3)CCC[C@]21C,CC50 at 48 h,[1],> 200 µM
same,IC50,Leishmania infantum [2],3.1 µM
same,IC50,Leishmania guyanensis,20.4 µM
same,Ratio CC50/IC50,[3],>42
same,Ratio CC50/IC50,[4],>10
same,IC50,Leishmania amazonensis [5],3.7 µM
same,IC50,Leishmania infantum [6],4.7 µM
same,Ratio CC50/IC50,[7],>90
same,Ratio CC50/IC50,[8],>40
same,Ratio CC50/IC50,[9],>64
same,Ratio CC50/IC50,[10],>54
same,IC50,Leishmania donovani [11],2.2 µM
same,IC50,Leishmania amazonensis [12],5 µM
CC(C)c1cc2c(cc1[N+](=O)[O-])[C@@]1(C)CCC[C@@](C)(CNC(=O)c3ccccc3)[C@@H]1CC2,CC50 at 48 h,[1],> 200 µM
same,IC50,Leishmania infantum [2],11.1 µM
same,IC50,Leishmania guyanensis,94.5 µM
same,Ratio CC50/IC50,[3],>61
same,Ratio CC50/IC50,[4],>2
same,IC50,Leishmania amazonensis [5],20.7 µM
same,IC50,Leishmania infantum [6],3.3 µM
same,Ratio IC50,Leishmania infantum [13],18
same,Ratio CC50/IC50,[7],>62
same,Ratio CC50/IC50,[8],>57
same,Ratio CC50/IC50,[9],>18
same,Ratio CC50/IC50,[10],>10
same,IC50,Leishmania donovani [11],3.2 µM
same,IC50,Leishmania amazonensis [12],3.5 µM
CC(=O)NC[C@]1(C)CCC[C@]2(C)c3cc([N+](=O)[O-])c(C(C)C)cc3C(=O)C[C@@H]12,CC50 at 48 h,[1],39.2 µM
CC(=O)NC[C@]1(C)CCC[C@]2(C)c3ccc(C(C)C)cc3C(=O)C[C@@H]12,CC50 at 48 h,[1],72.3 µM
CC(=O)NC[C@]1(C)CCC[C@]2(C)c3ccc(C(C)C)cc3-c3[nH]c4ccc(F)cc4c3[C@@H]12,CC50 at 48 h,[1],28.8 µM
same,IC50,Leishmania infantum [2],1.5 µM
same,IC50,Leishmania amazonensis [5],4 µM
same,Ratio CC50/IC50,[7],10.3
same,Ratio CC50/IC50,[9],19.2
same,Ratio CC50/IC50,[10],7.2
same,IC50,Leishmania donovani [11],2.8 µM
COC(=O)C[C@]1(C)CCC[C@]2(C)c3cc(O)c(C(C)C)cc3CC[C@@H]12,IC50,Leishmania braziliensis,22.3 to 35 µM
same,IC50,Leishmania infantum [14],22.3 to 35 µM
CC(C)c1ccc2c(c1)CC[C@H]1[C@](C)(CN)CCC[C@]21C,CC50 at 48 h,[1],14.5 µM
CC(C)c1cc2c(cc1O)[C@@]1(C)CCCC(C)(C)[C@@H]1CC2 [FERRUGINOL],IC50,Leishmania donovani [15],12.2 µM
CC(C)c1ccc2c(c1)C(=O)C[C@H]1[C@](C)(CNC(=O)c3ccccc3)CCC[C@]21C,CC50 at 48 h,[1],> 200 µM
same,IC50,Leishmania infantum [2],8.7 µM
same,IC50,Leishmania guyanensis,8.6 µM
same,Ratio CC50/IC50,[3],>80
same,Ratio CC50/IC50,[4],>23
same,IC50,Leishmania amazonensis [5],4.9 µM
same,IC50,Leishmania infantum [6],2.5 µM
same,Ratio IC50,Leishmania infantum [13],23
same,Ratio CC50/IC50,[7],>50
same,Ratio CC50/IC50,[8],>67
same,Ratio CC50/IC50,[9],>23
same,Ratio CC50/IC50,[10],>41
same,IC50,Leishmania donovani [11],4 µM
same,IC50,Leishmania amazonensis [12],3 µM
CC(=O)NC[C@]1(C)CCC[C@]2(C)c3ccc(C(C)C)cc3CC[C@@H]12,CC50 at 48 h,[1],21.6 µM
CCCCCCCCCCCCCCCCOP(=O)([O-])OCC[N+](C)(C)C [MILTEFOSINE],CC50 at 48 h,[1],136 µM
same,IC50,Leishmania infantum [2],3.4 µM
same,IC50,Leishmania guyanensis,18.2 µM
same,Ratio CC50/IC50,[3],2.3
same,Ratio CC50/IC50,[4],7.5
same,IC50,Leishmania amazonensis [5],47.7 µM
same,IC50,Leishmania infantum [6],58.1 µM
same,Ratio CC50/IC50,[7],909
same,Ratio CC50/IC50,[8],8.2
same,Ratio CC50/IC50,[9],40.1
same,Ratio CC50/IC50,[10],2.9
same,IC50,Leishmania donovani [11],0.15 µM
same,IC50,Leishmania amazonensis [12],16.5 µM
COC(=O)C[C@@]1(C)CCC[C@]2(C)c3cc(O)c(C(C)C)cc3CC[C@@H]12,IC50,Leishmania braziliensis,22.3 to 35 µM
same,IC50,Leishmania infantum [14],22.3 to 35 µM
